Results: ChEMBL document CHEMBL1123610, “Synthesis and antineoplastic activity of 1a-formyl and 1a-thioformyl derivatives of mitomycin C and 2-methylaziridine” (1987)

Legend:
P388 [1] = assay: In vivo antineoplastic activity against P388 leukemia; type: functional, Mus musculus
Method in brief: (§1)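 Murine P388 lymphocytic leukemia screen, with tumor implanted ip and drug given ip. Response is %T/C = (median survival of treated / median survival of control) × 100, reported at the optimal dose per dose in mg/kg. Mitomycin C was run concurrently. MED is the lowest mg/kg per dose that reaches the criterion %T/C.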

P388 [2] = assay: In vivo antineoplastic activity of mitomycin C sample run concurrently against P388 leukemia screen (optimal dosage); type: functional, Mus musculus; method in brief: as §1
B16 [3] = assay: In vivo antineoplastic activity of mitomycin C sample run concurrently against B16 melanoma screen (optimal dosage); type: functional, Mus musculus
Method in brief: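 Murine B16 melanoma test, with tumor implanted sc and treatment given iv. Activity is %T/C = (median survival of treated / median survival of untreated control) × 100, reported at the optimal dose in mg/kg per dose. A mitomycin C sample was run alongside. MED is the minimum mg/kg per dose meeting the activity criterion for %T/C.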

B16 [4] = assay: In vivo antineoplastic activity against B16 melanoma screen inoculated subcutaneously expressed as minimum effective dose
B16 [5] = assay: In vivo antineoplastic activity against B16 melanoma screen inoculated subcutaneously. Value in parenthesis indicates the optimal dosage
P388 [6] = assay: In vivo antineoplastic activity against P388 leukemia screen inoculated intraperitoneally expressed as minimum effective dose; type: functional; details: Mus musculus, P388, ip; read-out: MED; method in brief: as §1
B16 [7] = assay: In vivo antineoplastic activity against B16 melanoma screen inoculated intraperitoneally expressed as minimum effective dose; type: functional, Mus musculus
B16 [8] = assay: In vivo antineoplastic activity against B16 melanoma screen inoculated intraperitoneally. Value in parenthesis indicates the optimal dosage; type: functional, Mus musculus

| SMILES | T/C (P388 [1]) | T/C (P388 [2]) | T/C (B16 [3]) | MED (B16 [4]) | T/C (B16 [5]) | minimal effective dose (P388 [6]) | MED (B16 [7]) | T/C (B16 [8]) |
| --- | --- | --- | --- | --- | --- | --- | --- | --- |
| CO[C@@]12[C@H](COC(N)=O)C3=C(C(=O)C(C)=C(N)C3=O)N1C[C@H]1[C@H]2N1C(=O)Nc1ccccc1 | 116% | 142% |  |  |  |  |  |  |
| CO[C@@]12[C@H](COC(N)=O)C3=C(C(=O)C(C)=C(N)C3=O)N1C[C@H]1[C@H]2N1C(=O)Sc1ccccc1 | 200% | 275% | 147% | 1.6 | 156% | 1.6 mg/kg |  |  |
| CNC(=S)N1[C@H]2CN3C4=C(C(=O)C(N)=C(C)C4=O)[C@@H](COC(N)=O)[C@@]3(OC)[C@@H]21 | 95% | 152% |  |  |  |  |  |  |
| CNC(=O)N1[C@H]2CN3C4=C(C(=O)C(N)=C(C)C4=O)[C@@H](COC(N)=O)[C@@]3(OC)[C@@H]21 | 121% | 142% |  |  |  |  |  |  |
| CO[C@@]12[C@H](COC(N)=O)C3=C(C(=O)C(C)=C(N)C3=O)N1C[C@H]1[C@H]2N1C(=O)SC | 132% | 142% |  |  |  | 12.8 mg/kg |  |  |
| CO[C@@]12[C@H](COC(N)=O)C3=C(C(=O)C(C)=C(N)C3=O)N1C[C@H]1[C@H]2N1C(=S)SC | 122% | >333% |  |  |  |  |  |  |
| CO[C@@]12[C@H](COC(N)=O)C3=C(C(=O)C(C)=C(N)C3=O)N1C[C@H]1[C@H]2N1/C(S)=N\c1ccccc1 | 127% | 200% |  |  |  | 2.56 mg/kg |  |  |
| CO[C@@]12[C@H](COC(N)=O)C3=C(C(=O)C(C)=C(N)C3=O)N1C[C@H]1[C@H]2N1C(=S)Sc1ccccc1 | 167% | 172% |  |  |  | 12.8 mg/kg |  |  |
| CO[C@@]12[C@H](COC(N)=O)C3=C(C(=O)C(C)=C(N)C3=O)N1C[C@H]1[C@H]2N1C(=O)Oc1ccccc1 | 194% | 275% | 147% |  |  | 1.6 mg/kg | 3.2 | 165% |
| COC(=O)N1[C@H]2CN3C4=C(C(=O)C(N)=C(C)C4=O)[C@@H](COC(N)=O)[C@@]3(OC)[C@@H]21 | 194% | 275% | 147% | 6.4 | 165% | 3.2 mg/kg |  |  |
| CO[C@@]12[C@H](COC(N)=O)C3=C(C(=O)C(C)=C(N)C3=O)N1C[C@H]1[C@H]2N1C(=S)Oc1ccccc1 | 162% | 152% |  |  |  | 51.2 mg/kg |  |  |
